According to paper PMC3766433 (Journal of neurochemistry, 2013):

Assays:
Format in all cases: binding
[1] = molecular target: T1, Munc13-1 C1 (WT) (Rattus norvegicus, UniProt Q62768); experiment: photolabeling, LC-MS/MS; conditions: covalent (photoaffinity), site Glu-582
[2] = molecular target: Munc13-1 C1 (WT) (Rattus norvegicus, UniProt Q62768, E582H); experiment: intrinsic fluorescence quenching, logistic fit
How it was run: (§1)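 GST-fused Munc13-1 C1 domain (wild type or Glu-582 mutant) was expressed in E. coli BL21 DE3 gold, affinity-purified and thrombin-cleaved. Protein was held at 1 μM in 50 mM Tris, 100 mM NaCl, pH 7.4. Alcohols were added neat or from a 0.25 M DMSO stock, at 1–250, 1–150 or 1–5 mM depending on the alcohol. After 15 min incubation, samples were excited at 280 nm. Emission at 348–350 nm was buffer-corrected and fitted to a logistic equation; runs were done in triplicate.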

[3] = molecular target: Munc13-1 C1 (WT) (Rattus norvegicus, UniProt Q62768, E582A); experiment: intrinsic fluorescence quenching, logistic fit
How it was run: as §1

[4] = molecular target: T1, Munc13-1 C1 (WT); experiment: intrinsic fluorescence quenching, logistic fit
How it was run: as §1

[5] = molecular target: Munc13-1 C1 (WT) (Rattus norvegicus, UniProt Q62768, E582L); experiment: intrinsic fluorescence quenching, logistic fit
How it was run: as §1

Q: Which “photolabeling, LC-MS/MS; fluorescence quenching” value [1] does the source give for `CC1(CCO)N=N1` [3-azibutanol] here?
A: The value was 3-azibutanol labeled the Munc13-1 C1 at the Glu-582 site.

Q: For `CCCCO` [Butanol], which EC50 [2] is on record?
A: Its EC50 is 75.3 ± 1.9 mM.

Q: What about the EC50 [3] of the same molecule?
A: Its EC50 is 59.9 ± 0.9 mM.

Q: What about the EC50 [4] of the same molecule?
A: The EC50 was 25.8 ± 1.1 mM.

Q: What about the EC50 [5] of the same molecule?
A: The EC50 was 70.5 ± 1.8 mM.

Q: `CCO` [Ethanol] was tested. Which EC50 [4] did it give?
A: Its EC50 is 51.7 ± 2.8 mM.

Q: For `CCCCCCCCO` [Octanol], which EC50 [2] is on record?
A: The EC50 was 1.1 ± 0.07 mM.

Q: And the EC50 [3]?
A: Its EC50 is 2.6 ± 0.2 mM.

Q: What about the EC50 [4] of the same molecule?
A: Its EC50 is 0.7 ± 0.03 mM.

Q: And the EC50 [5]?
A: Its EC50 is 3.3 ± 0.06 mM.
